# Assay outcomes (PubChem BioAssay)
# dFosB act = activators of delta FosB homodimer, primary screen, biochemical, fluorescence polarization, TAMRA-CDK5 oligo, single point; purified delta FosB; percent of positive-control signal above neutral wells; actives 0.99% (n = 340,000); activation, % at 25 µM; AID 493131, 2011; Protein FosB (Mus musculus), P13346;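 active means mean activation above about 17%, with every replicate also reaching it, limit read from the data, passing the limit was not always enough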
# Target sequence (P13346 whole entry, looked up): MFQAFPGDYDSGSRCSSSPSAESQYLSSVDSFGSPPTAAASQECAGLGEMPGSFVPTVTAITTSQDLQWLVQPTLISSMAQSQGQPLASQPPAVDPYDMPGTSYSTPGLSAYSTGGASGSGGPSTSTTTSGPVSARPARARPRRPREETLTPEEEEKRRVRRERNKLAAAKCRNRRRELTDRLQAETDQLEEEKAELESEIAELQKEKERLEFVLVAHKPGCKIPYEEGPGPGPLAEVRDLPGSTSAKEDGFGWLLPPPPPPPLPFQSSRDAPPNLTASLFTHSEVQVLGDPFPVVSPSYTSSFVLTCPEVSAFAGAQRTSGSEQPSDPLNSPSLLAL
# INS-1E GSIS act = GLuc luminescence reporter in INS-1E cells, primary screen for activators of glucose-dependent secretion of insulin; actives 0.61% (n = 370,000); activation, % at 16.6 µM; INS-1E GLuc reporter insulin secretion, 2-3 h;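 active means lowest replicate activation of at least 40%, so every replicate reaches that level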
# Rtt109 HAT inh = inhibitors of C. albicans Rtt109/Vps75 HAT, primary screen, biochemical, ThioGlo CoA-SH fluorescence, plate reader; Histone acetyltransferase RTT109 (Candida albicans (strain SC5314 / ATCC MYA-2876)), …; purified Rtt109/Vps75, 4 h; inhibition, % at 34.9 µM; actives 0.16% (n = 330,000); AID 540336, 2011;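 active means inhibition of at least 50% in every replicate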
# miR122 inh = miR-122 Renilla sensor signal increase in Huh7, primary screen, miR-122 inhibitor project, cell-based, single point, plate reader; Huh7 miR-122 Renilla luciferase sensor, 48 h; neutral wells = 0, positive control = 100; activation (reporter increase), % at 12.5 µM; actives 0.3% (n = 340,000); AID 602342, 2012;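 active means mean replicate activation score at least 90 and every replicate individually at or above 90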;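 further: higher luciferase means less miR-122 activity so hits act as miR-122 inhibitors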
# Cneo AK release = Cryptococcus neoformans cell lysis inducers, primary screen, AK release luminescence, single concentration | AID 651654, 2012 | actives 0.2% (n = 360,000) | lysis activity, % at 15 µM | C. neoformans lysis, adenylate kinase release luminescence, 4 h; normalised: neutral wells 0, clomiphene wells 100;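 active means mean lysis activity across replicates of at least 80%, whatever share of replicates individually reach that level; inactive means mean lysis activity below 80%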
#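 Material: C. neoformans cells; Schedule: 4 h static compound exposure, 37 °C, read 1 h post-reagent; Measured by: adenylate kinase release luminescence; Read-out: signal increase indicating cell lysis; Controls: Clomiphene as positive lysis control.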
# Env fusion inh = inhibitors of HIV-1 Env-driven cell-cell fusion, primary screen, HeLa-JRFL effector, CEM21 target cells, luciferase; inhibition, % at 12.3 µM; actives 1.1% (n = 360,000); AID 651610, 2012;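 active means mean replicate inhibition score of at least 50 and every replicate individually at or above 50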
# A number is an active result; – = inactive; · = no result given; [ ] = another dose, or the depositor's remark. Rows were chosen to be rich in hits. Some 2.4% of all compounds tested hit in one or more screens of this group.
SMILES,dFosB act,INS-1E GSIS act,Rtt109 HAT inh,miR122 inh,Cneo AK release,Env fusion inh
COc1cc(/C=N/NC(=O)c2ccc(COc3ccccc3Cl)o2)cc(Br)c1O,34,–,–,·,·,·
CCOC(=O)[C@@H]1[C@H]2COc3ccc(Br)cc3[C@@H]2N2C(=O)N(c3ccc(F)cc3)C(=O)[C@@]12C,–,–,–,–,–,99.9
CCCC(=O)Nc1ccc2c(c1)OC[C@@H](C)N(CCC)C[C@H](C)[C@H](OC)CN(C)C2=O,·,–,·,·,–,–
O=[N+]([O-])c1cc(S(=O)(=O)N2CCCC2)ccc1N/N=C/c1cccs1,–,48,–,·,–,–
Cc1ccccc1Nc1nc(N)c2ccccc2n1,–,–,·,–,–,–
COc1ccc(NC(=O)Nc2cccc3c2O[C@H](CN(C)S(=O)(=O)c2ccccc2)[C@@H](C)CN([C@@H](C)CO)C3=O)cc1,·,–,·,–,–,–
CCCN1[C@@H]2c3ccc(-c4ccccc4F)c(=O)n3C[C@@H]2[C@@H](CO)[C@@H]1C(=O)N1CCCCC1,·,–,·,–,–,·
COc1ccc(NC(=O)Nc2ccc3c(c2)N(C)C(=O)CS3)cc1Cl,–,·,–,–,–,75.8
CC(C(=O)NC(C)(C)C)n1c(-c2ccccc2)nc2ccccc21 (stereo not given),·,·,·,·,·,–
O=C(N[C@H]1CC[C@H](CCn2cc(C3(O)CCCC3)nn2)O[C@H]1CO)C1CCC1,·,–,·,·,–,–
COc1ccc([C@@H]2[C@@H]3C(=O)N(C(C)(C)C)C(=O)[C@@H]3[C@]3(CC(C)C)C(=O)N(c4ccccc4)C(=O)N23)cc1,–,–,–,–,–,81
COc1cc(/C=N/NC(=O)c2ccc3c(c2)OCO3)ccc1O,–,–,–,–,–,–
COc1cc(C(=O)O)ccc1OCc1ccccc1,·,55,·,·,·,–
CCCCCCCCN1C(=O)[C@H](CC(=O)NCc2cccc3ccccc23)C[C@@]2(C(=O)OC)CC(C)(C)CC=C12,·,–,·,·,·,57.8
COc1ccc(CNC(=O)c2cnn3c(C(F)F)cc(C)nc23)cc1,–,79.8,–,–,–,·
CCOC(=O)c1c(C)[nH]c(C)c1C(=O)COC(=O)c1cccc(C)c1O,–,–,–,–,–,·
CN(c1ccccc1)S(=O)(=O)c1ccc(Cl)c(C(=O)Nc2nc3ccccc3[nH]2)c1,–,–,–,–,–,71.8
COc1ccc(-n2c(-c3ccc(Cl)cc3)c[nH]c2=S)cc1,–,200.3,–,–,–,–
CC(N)=Nc1ccc([N+](=O)[O-])cc1,–,–,–,–,–,–
Cc1noc(C)c1S(=O)(=O)N(C)C[C@@H]1Oc2ccc(NC(=O)Nc3ccc(F)cc3)cc2CC(=O)N([C@H](C)CO)C[C@H]1C,·,–,·,–,–,–
CC(C)NC(=O)N(C)C[C@H]1Oc2ccc(N)cc2CC(=O)N(C)C[C@@H]1C,·,–,·,·,·,·
Cc1cc(Cl)ccc1OCCCC(=O)Nc1cc(S(=O)(=O)N2CCOCC2)ccc1N1CCOCC1,–,–,–,–,–,113.7
C[C@H]1CN([C@@H](C)CO)C(=O)c2cccc(NC(=O)Nc3cccc4ccccc34)c2O[C@H]1CN(C)C(=O)Nc1ccc2c(c1)OCO2,·,–,·,–,–,–
Cc1nc(S(=O)(=O)N[C@@H]2CCCN(Cc3cccc(OCCO)c3)C2)cn1C,·,·,·,·,–,–
COc1ccc(CCC(C)NC(=O)CCc2ccccc2)c(OC)c1 (stereo not given),–,–,–,–,–,–
SMILES,dFosB act,INS-1E GSIS act,Rtt109 HAT inh,miR122 inh,Cneo AK release,Env fusion inh
COCC(=O)N1C[C@H](C)[C@@H](OC)CN(C)C(=O)c2cc(NC(=O)Nc3cccc(F)c3)ccc2OC[C@H]1C,·,–,·,·,–,–
c1ccc(CCN2CCN=C2Nc2ccccc2)cc1,–,42.5,–,–,–,–
C[C@H](CO)N1C[C@H](C)[C@H](CN(C)C(=O)Nc2ccccc2)Oc2ccc(N(C)C)cc2CC1=O,·,–,·,–,–,–
COc1ccc(Cc2nnc(NC(=O)c3cc(OC)c(OC)c(OC)c3)s2)cc1,–,–,55,–,–,–
COc1cc2oc(=O)cc(-c3cccc(-c4cccc(C)c4)c3)c2c(OC)c1OC,–,–,–,–,–,57.3
C[C@@H]1CCCCO[C@H](CN(C)Cc2ccc(Cl)c(Cl)c2)[C@@H](C)CN([C@H](C)CO)C(=O)c2cc(NC(=O)NC3CCCCC3)ccc2O1,·,–,·,–,–,–
CCCC(=O)Nc1ccc2c(c1)C(=O)N(C)[C@@H]1CC[C@@H](CC(=O)Nc3ccccc3)O[C@@H]1CO2,·,–,·,–,–,–
O=C(COc1ccc(-n2cnnn2)cc1)Nc1ccc(F)c(F)c1,–,–,–,–,–,74
FC(F)Oc1ccc(C2=Nn3c(nnc3-c3ccccc3Cl)SC2)cc1OCC1CC1,–,–,–,–,–,–
C/C=C/n1ccnc1CC(O)(c1ccccc1)c1ccc(C)cc1 (stereo not given),–,–,60.1,·,·,–
COc1ccc(CN(C)C[C@H]2Oc3ccc(NS(=O)(=O)c4ccc(F)cc4)cc3CC(=O)N([C@H](C)CO)C[C@@H]2C)cc1,·,–,·,·,·,·
CC(=O)c1cccc(NC2c3ccccc3C(=O)N2Cc2ccco2)c1 (stereo not given),–,–,–,–,–,–
CCCCCCCCN1C(=O)[C@H](CC(=O)NCCC(C)C)C[C@@]2(C(=O)OCC)CCCC=C12,·,–,·,·,·,61.3
COc1ccc([C@@H]2[C@@H]3C(=O)N(C(C)(C)C)C(=O)[C@@H]3[C@]3(C)C(=O)N(c4ccc(C(F)(F)F)cc4)C(=O)N23)cc1,–,–,–,–,–,66
CCS(=O)(=O)N[C@H]1C=C[C@@H](CC(=O)NCc2ccc(Cl)cc2)O[C@H]1CO,·,–,·,·,–,–
CC1(C)N=C(c2ccccc2)C(c2ccccc2)=N1,–,41,–,–,–,–
C[C@H]1CN([C@@H](C)CO)C(=O)Cc2cc(NC(=O)Nc3ccccc3)ccc2O[C@@H]1CN(C)S(=O)(=O)c1ccccc1,·,–,·,–,–,–
Nc1ccn(C2OC(COP(=O)(O)O)C(O)C2O)c(=O)n1 (stereo not given),–,–,–,–,·,82
COc1cccc(NC(=O)Cn2nnc(C(=O)Nc3ccccc3)c2N)c1,–,·,–,·,·,–
CC=Cc1ccc2n(c1=O)C[C@H]1[C@H](CO)[C@@H](C(=O)NCC(F)(F)F)[C@@H]2N1C(=O)C1CCCC1 (mixture of isomers),·,–,·,·,·,·
